Experiments:
[1] = species: Cavia porcellus; test: Sum of the scores of decrease of the sinus rate and selectivity versus the decrease in force of contraction; format: functional
[2] = species: Rattus norvegicus; test: Score value indicates selectivity against the undesired effect on diastolic blood pressure; format: functional, Artery
[3] = species: Rattus norvegicus; test: Selectivity quotient (R&T125/HR75)
[4] = species: Cavia porcellus; test: In vitro activity in guinea pig atria was measured as the peak force of contraction (F) of a stimulated left atrium; format: functional; settings: Cardiac atrium
How it was run: (§1)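 Isolated guinea pig atria in oxygenated buffer at 35 °C. Right atria beat spontaneously; left atria were paced at 2 Hz with 1 ms rectangular pulses and isometric contractions were recorded. Cumulative concentration–response curves were run with up to five concentrations. EC75/EC125 is the concentration giving a 25% decrease/increase from the predrug value, reported as the geometric mean of individual ECs.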

[5] = system: Rattus norvegicus; test: In vivo activity in anesthetized rat was measured as heart rate which provides information on in vivo bradycardic activity; format: functional
How it was run: (§2)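 Male Wistar rats (280–360 g) under urethane (1.25 g/kg ip), intubated and breathing spontaneously. Femoral arterial pressure was recorded with needle-electrode ECG, analysed every 30 s. Compound was given by continuous femoral-vein infusion at 0.1 mL/min, with concentration raised tenfold every 10 min (3 doses). ED75/ED125 is the dose giving a 25% decrease/increase from the predrug value, reported as the geometric mean of individual EDs.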

[6] = species: Rattus norvegicus; test: Selectivity quotient (DAP125/HR75)
[7] = species: Cavia porcellus; test: Score point for the selectivity versus additional effect FRP.; format: functional
[8] = species: Rattus norvegicus; test: Total score (SS)
[9] = species: Cavia porcellus; test: Score value indicates decrease of the sinus rate; format: functional
[10] = species: Rattus norvegicus; test: Score value indicates desire effect on heart rate; format: functional
[11] = species: Cavia porcellus; test: In vitro activity in guinea pig atria as the functional refractory period (FRP), which is the shortest interval between a double stimulus causing a double contraction.; how it was run: as §1
[12] = system: Rattus norvegicus; test: In vivo activity in anesthetized rat was measured as the R alpha T-interval of the rat ECG which reflects the time from ventricular excitation to recovery; format: functional, Cardiac ventricle; how it was run: as §2
[13] = species: Cavia porcellus; test: In vitro activity in guinea pig atria was measured as rate of spontaneously beating right atrium (SR) which reflects the activity of the sinus node; format: functional; settings: Cardiac atrium; how it was run: as §1
[14] = system: Rattus norvegicus; test: In vivo activity in anesthetized rat was measured as the diastolic arterial pressure which provides information on the peripheral resistance of the cardiovascular system and selectivity regarding bradycardia; format: functional, Artery; how it was run: as §2
[15] = Partition coefficient (logP); format: physicochemical; settings: octanol/water
How it was run: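 Lipophilicity was measured by reversed-phase HPLC. Mobile phase was methanol/0.005 M phosphate buffer pH 4 (60/40) with 0.1% SDS and 0.1 M NaClO4, at 23.0 ± 0.5 °C, with UV detection at 205 nm.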

[16] = species: Rattus norvegicus; test: Score point for the selectivity versus additional effect R&T interval.; format: functional
[17] = species: Cavia porcellus; test: Selectivity quotient (F75/SR75); format: functional
How it was run: (§3)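 Atrial selectivity quotients were calculated from the guinea pig atrial EC values as F75/SR75 and FRP125/SR75.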

[18] = species: Cavia porcellus; test: Score value indicates selectivity versus the decrease in force of contraction; format: functional
[19] = species: Cavia porcellus; test: Selectivity quotient (FRP125/SR75); format: functional; how it was run: as §3

logP ([15]; read-out: logP) | logP [15] | Structure (SMILES) | Score [1] | Score [2] | Selectivity quotient [3] | EC75 [4] [µM] | ED75 [5] [µM/kg] | Selectivity quotient [6] | Score [7] | total score (SS) [8] | Score [9] | Score [10] | EC125 [11] [µM] | ED125 [12] [µM/kg] | EC75 [13] [µM] | ED125 [14] [µM/kg] | Score [16] | Selectivity quotient [17] | Score [18] | Selectivity quotient [19]
3.42 |  | C=CCCN1CC2CN(CCCC)CC(C1)C2(C)C | 5 | -4 | 0.12 | 106 | 5.9 | 0.37 | 3 | 1 | 5 | 5 | 2.08 | 0.7 | 1.21 | 2.2 | 5 | 87.6 | 0 | 1.72
4.24 |  | CCCCN1CC2CN(CCCC)CC(C1)C21CCC1 | 6 | -5 | 0.12 | 56.1 | 4.7 | 0.13 | 3 | 1 | 6 | 6 | 0.63 | 0.55 | 0.52 | 0.6 | 5 | 108 | 0 | 1.21
7.43 |  | C1CCC(CN2CC3CN(CC4CCCCC4)CC(C2)C32CCCCC2)CC1 | -3 | -2 | 0.6 | 2.65 | 20 | >3 | 6 | 1 | 3 | 3 | 0.62 | 12 | 7.57 | >61 | 3 | 0.35 | -6 | 0.08
4.29 |  | CC(C)CN1CC2CN(C(C)C)CC(C1)C21CCCCC1 | 5 | -1 | 0.13 | 35.5 | 5.7 | >7 | 3 | 4 | 5 | 5 | 1.54 | 0.73 | 1 | >41 | 5 | 35.5 | 0 | 1.54
5.32 |  | C=CCCN1CC2CN(CC(C)C)CC(C1)C2(CCC)CCC | 6 | -3 | 0.09 | 23.1 | 3.5 | 0.68 | 3 | 3 | 6 | 6 | 0.73 | 0.32 | 0.44 | 2.4 | 6 | 52.5 | 0 | 1.66
5.47 |  | CCCCCCN1CC2CN(CCCCCC)CC(C1)C21CCCC1 | 3 | -4 | 0.4 | 3.07 | 14 | 0.2 | 3 | -1 | 6 | 3 | 0.44 | 5.6 |  | 2.8 | 4 | 3.53 | -3 | 0.51
4.49 |  | C=CCCN1CC2CN(CCC=C)CC(C1)C21CCCCC1 | 6 | -4 | 0.12 | 75.1 | 4.9 | 0.31 | 2 | 2 | 6 | 6 | 1.14 | 0.58 | 0.4 | 1.5 | 5 | 167 | 0 | 2.85

Continued, molecule first:

Structure (SMILES) | logP ([15]; read-out: logP) | logP [15] | Score [1] | Score [2] | Selectivity quotient [3] | EC75 [4] [µM] | ED75 [5] [µM/kg] | Selectivity quotient [6] | Score [7] | total score (SS) [8] | Score [9] | Score [10] | EC125 [11] [µM] | ED125 [12] [µM/kg] | EC75 [13] [µM] | ED125 [14] [µM/kg] | Score [16] | Selectivity quotient [17] | Score [18] | Selectivity quotient [19]
CCCC1(C)C2CN(C(C)C)CC1CN(C(C)C)C2 (configuration not stated) | 3.53 |  | 5 | -1 | 0.12 | 211 | 4.5 | >8 | 3 | 5 | 5 | 6 | 2.63 | 0.53 | 1.99 | >36 | 5 | 106 | 0 | 1.32
CCCCC1(CCCC)C2CN(CC3CCCCC3)CC1CN(C(C)C)C2 | 7.61 |  | 0 | -1 | 0.12 | 3.65 | 9.3 | >7 | 3 | 3 | 5 | 4 | 1.45 | 1.1 | 1.9 | >66 | 5 | 1.92 | -5 | 0.76
CCCCCCCCCCN1CC2CN(CCCCCCCCCC)CC(C1)C2(C)C |  | 9.64 |  |  |  | 105 |  |  |  |  |  |  | 85 |  |  |  |  |  |  | 
C=CCN1CC2CN(CC=C)CC(C1)C2(C)C | 2.7 |  | 3 |  |  | > 215 |  |  | 4 |  | 3 |  | 4.3 |  | 8.55 |  |  | >25 | 0 | 0.5
CN1CC2CN(C)CC(C1)C2(C)C | 1.61 |  | -5 |  |  |  |  |  | 3 |  | 0 |  | 122 |  |  |  |  | 1 | -5 | 1
CCCCN1CC2CN(CCCC)CC(C1)C2(C)C | 3.88 |  | 4 | -6 | 0.11 | 104 | 5.3 | 0.04 | 4 | -1 | 4 | 5 | 1 | 0.57 | 3 | 0.2 | 5 | 35 | 0 | 0.33
CCCCCCN1CC2CN(C)CC(C1)C2(CC)CC | 4.88 |  |  | -1 | 0.12 | 17.5 | 25 | >4 |  | 2 |  | 3 | 0.84 | 3 |  | >106 | 5 |  |  | 

Source: ChEMBL document CHEMBL1131456, “Synthesis, pharmacological characterization, and quantitative structure-activity relationship analyses of 3,7,9,9-tetraalkylbispidines: derivatives with specific bradycardic activity” (J Med Chem, 1998)
